In ChEMBL document CHEMBL3525913, “Metabolism-dependent inhibition of CYP3A4 by lapatinib: evidence for formation of a metabolic intermediate complex with a nitroso/oxime metabolite formed via a nitrone intermediate” (Drug Metab Dispos, 2013):
Each block holds one molecule with its values, some of them ahead of it.

Columns and labels:
[1] = biological target: T1, Cytochrome P450 3A5 (Homo sapiens, UniProt P20815); assay: Activity of recombinant CYP3A5 (unknown origin) assessed as compound formation treated with lapatinib at 50 uM by LC/MS/MS analysis; type: ADME; conditions: recombinant enzyme
Procedure, shortened: (§1)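 Lapatinib 50 μM (added in DMSO) incubated 30 min at 37°C in 100 mM potassium phosphate pH 7.4 with HLM 1 mg/mL or recombinant CYP3A4+b5 / CYP3A5+b5 100 pmol/mL. Reaction started with NADPH 1 mM. Protein re-isolated by ultracentrifugation (100,000 x g, 4°C, 60 min), washed (KCl/EDTA), resuspended in phosphate buffer, ±2 mM ferricyanide 10 min 37°C, quenched with acetonitrile, then high-resolution LC/MS profiling.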

[2] = biological target: T2, Cytochrome P450 3A4 (Homo sapiens, UniProt P08684); assay: Activity of recombinant CYP3A4 (unknown origin) assessed as compound formation treated with lapatinib at 50 uM by LC/MS/MS analysis; type: ADME; conditions: recombinant enzyme; procedure, shortened: as §1
[3] = Retention time of the compound by LC/MS/MS analysis relative to lapatinib; type: physicochemical
Procedure, shortened: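 Phenyl UPLC column (1.7 μm, 2.1 x 100 mm), 0.1% formic acid in water/acetonitrile, 0.4 mL/min. Gradient: 10% organic for 1 min, to 90% over 13 min, held 0.5 min. Detection by accurate-mass MS. Retention times expressed relative to lapatinib.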

[4] = system: Liver microsome; assay: Drug level in human liver microsomes treated with lapatinib at 50 uM by LC/MS/MS analysis; type: ADME; procedure, shortened: as §1
[5] = biological target: T2, Cytochrome P450 3A4; assay: Activity of recombinant CYP3A4 (unknown origin) assessed as 2-chloro-4-(6-(5-((2-(methylsulfonyl)ethylamino)methyl)furan-2-yl)quinazolin-4-ylamino)phenol formation at 50 uM for 30 mins by LC/MS/MS analysis; type: ADME; conditions: recombinant enzyme, 0.5 h; procedure, shortened: as §1
[6] = system: Liver microsome; assay: Drug metabolism in human liver microsomes assessed as 5-(4-(3-chloro-4-(3-fluorobenzyloxy)phenylamino)quinazolin-6-yl)furan-2-carbaldehyde oxime formation at 50 uM for 30 mins by LC/MS/MS analysis; type: ADME; conditions: 0.5 h; procedure, shortened: as §1
[7] = biological target: T2, Cytochrome P450 3A4; assay: Activity of recombinant CYP3A4 (unknown origin) assessed as (5-(4-(3-chloro-4-(3-fluorobenzyloxy)phenylamino)quinazolin-6-yl)furan-2-yl)methanol formation at 50 uM for 30 mins by LC/MS/MS analysis; type: ADME; conditions: recombinant enzyme, 0.5 h; procedure, shortened: as §1
[8] = biological target: T2, Cytochrome P450 3A4; assay: Activity of recombinant CYP3A4 (unknown origin) assessed as N-((5-(4-(3-chloro-4-(3-fluorobenzyloxy)phenylamino)quinazolin-6-yl)furan-2-yl)methylene)-2-(methylsulfonyl)ethanamine oxide formation at 50 uM for 30 mins by LC/MS/MS analysis; type: ADME; conditions: recombinant enzyme, 0.5 h; procedure, shortened: as §1
[9] = system: Liver microsome; assay: Drug metabolism in human liver microsomes assessed as N-((5-(4-(3-chloro-Drug metabolism in human liver microsomes assessed as 5-(4-(3-chloro-4-(3-fluorobenzyloxy)phenylamino)quinazolin-6-yl)furan-2-carbaldehyde formation at 50 uM for 30 mins by LC/MS/MS analysis; type: ADME; conditions: 0.5 h; procedure, shortened: as §1
[10] = biological target: T1, Cytochrome P450 3A5; assay: Activity of recombinant CYP3A5 (unknown origin) assessed as 2-chloro-4-(6-(5-((2-(methylsulfonyl)ethylamino)methyl)furan-2-yl)quinazolin-4-ylamino)phenol formation at 50 uM for 30 mins by LC/MS/MS analysis; type: ADME; conditions: recombinant enzyme, 0.5 h; procedure, shortened: as §1
[11] = biological target: T1, Cytochrome P450 3A5; assay: Activity of recombinant CYP3A5 (unknown origin) assessed as (5-(4-(3-chloro-4-(3-fluorobenzyloxy)phenylamino)quinazolin-6-yl)furan-2-yl)methanol formation at 50 uM for 30 mins by LC/MS/MS analysis; type: ADME; conditions: recombinant enzyme, 0.5 h; procedure, shortened: as §1
[12] = system: Liver microsome; assay: Drug metabolism in human liver microsomes assessed as (5-(4-(3-chloro-4-(3-fluorobenzyloxy)phenylamino)quinazolin-6-yl)furan-2-yl)methanol formation at 50 uM for 30 mins by LC/MS/MS analysis; type: ADME; conditions: 0.5 h; procedure, shortened: as §1
[13] = system: Liver microsome; assay: Drug metabolism in human liver microsomes assessed as 2-chloro-4-(6-(5-((2-(methylsulfonyl)ethylamino)methyl)furan-2-yl)quinazolin-4-ylamino)phenol formation at 50 uM for 30 mins by LC/MS/MS analysis; type: ADME; conditions: 0.5 h; procedure, shortened: as §1
[14] = system: Liver microsome; assay: Drug metabolism in human liver microsomes assessed as N-(3-chloro-4-(3-fluorobenzyloxy)phenyl)-6-(5-((hydroxy(2 (methylsulfonyl)ethyl)amino)methyl)furan-2-yl)quinazolin-4-amine formation at 50 uM for 30 mins by LC/MS/MS analysis; type: ADME; conditions: 0.5 h; procedure, shortened: as §1
[15] = biological target: T3, CYP3A4 (Homo sapiens, UniProt P08684); assay: Inhibition of CYP3A4-mediated midazolam 1-hydroxylation in human liver microsomes at 50 uM; type: ADME; conditions: probe midazolam (1-hydroxylation)
Procedure, shortened: (§2)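 30 min preincubation with 50 μM test compound (DMSO) and 1 mM NADPH at 37°C in 100 mM potassium phosphate, pH 7.4. Enzyme source was HLM at 1 mg/mL or recombinant CYP3A4 + b5 at 100 pmol/mL. Residual activity assayed with midazolam (30 μM; 5 min; 37°C) at 0.05 mg/mL. 1'-hydroxymidazolam quantified by LC/MS/MS and normalised to solvent controls.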

[16] = system: Liver microsome; assay: Drug metabolism in human liver microsomes assessed as 2-chloro-4-(6-(5-(hydroxy(2-(methylsulfonyl)ethylamino)methyl)furan-2-yl)quinazolin-4-ylamino)phenol formation at 50 uM for 30 mins by LC/MS/MS analysis; type: ADME; conditions: 0.5 h; procedure, shortened: as §1
[17] = system: Liver microsome; assay: Drug metabolism in human liver microsomes assessed as N-((5-(4-(3-chloro-4-(3-fluorobenzyloxy)phenylamino)quinazolin-6-yl)furan-2-yl)methylene)-2-(methylsulfonyl)ethanamine oxide formation at 50 uM for 30 mins by LC/MS/MS analysis; type: ADME; conditions: 0.5 h; procedure, shortened: as §1
[18] = biological target: T2, Cytochrome P450 3A4; assay: Activity of recombinant CYP3A4 (unknown origin) assessed as 2-chloro-4-(6-(5-(hydroxy(2-(methylsulfonyl)ethylamino)methyl)furan-2-yl)quinazolin-4-ylamino)phenol formation at 50 uM for 30 mins by LC/MS/MS analysis; type: ADME; conditions: recombinant enzyme, 0.5 h; procedure, shortened: as §1
[19] = biological target: T3, CYP3A4; assay: Inhibition of recombinant CYP3A4 (unknown origin)-mediated midazolam 1-hydroxylation at 50 uM; type: ADME; conditions: recombinant CYP3A4, probe midazolam (1-hydroxylation); procedure, shortened: as §2
[20] = biological target: T1, Cytochrome P450 3A5; assay: Inhibition of recombinant CYP3A5 (unknown origin)-mediated midazolam 1-hydroxylation at 50 uM in presence of 2 mM ferricyanide; type: ADME; conditions: recombinant enzyme
Procedure, shortened: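 Recombinant CYP3A5 + b5 (100 pmol/mL) preincubated 30 min at 37°C with test compound (50 μM) in 100 mM potassium phosphate pH 7.4, started with 1 mM NADPH. Then potassium ferricyanide (2 mM final) for 10 min at 37°C, ultracentrifugation, pellet washed. Residual midazolam (30 μM, 5 min, 37°C) 1'-hydroxylation measured by LC/MS/MS, normalized to solvent controls.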

[21] = biological target: T1, Cytochrome P450 3A5; assay: Activity of recombinant CYP3A5 (unknown origin) assessed as 6-(5-(aminomethyl)furan-2-yl)-N-(3-chloro-4-(3-fluorobenzyloxy)phenyl)quinazolin-4-amine formation at 50 uM for 30 mins by LC/MS/MS analysis; type: ADME; conditions: recombinant enzyme, 0.5 h; procedure, shortened: as §1
[22] = biological target: T1, Cytochrome P450 3A5; assay: Activity of recombinant CYP3A5 (unknown origin) assessed as 5-(4-(3-chloro-4-(3-fluorobenzyloxy)phenylamino)quinazolin-6-yl)furan-2-carbaldehyde formation at 50 uM for 30 mins by LC/MS/MS analysis; type: ADME; conditions: recombinant enzyme, 0.5 h; procedure, shortened: as §1
[23] = biological target: T1, Cytochrome P450 3A5; assay: Activity of recombinant CYP3A5 (unknown origin) assessed as 5-(4-(3-chloro-4-(3-fluorobenzyloxy)phenylamino)quinazolin-6-yl)furan-2-carbaldehyde oxime formation at 50 uM for 30 mins by LC/MS/MS analysis; type: ADME; conditions: recombinant enzyme, 0.5 h; procedure, shortened: as §1
[24] = biological target: T2, Cytochrome P450 3A4; assay: Activity of recombinant CYP3A4 (unknown origin) assessed as 6-(5-(aminomethyl)furan-2-yl)-N-(3-chloro-4-(3-fluorobenzyloxy)phenyl)quinazolin-4-amine formation at 50 uM for 30 mins by LC/MS/MS analysis; type: ADME; conditions: recombinant enzyme, 0.5 h; procedure, shortened: as §1
[25] = biological target: T2, Cytochrome P450 3A4; assay: Activity of recombinant CYP3A4 (unknown origin) assessed as 5-(4-(3-chloro-4-(3-fluorobenzyloxy)phenylamino)quinazolin-6-yl)furan-2-carbaldehyde oxime formation at 50 uM for 30 mins by LC/MS/MS analysis; type: ADME; conditions: recombinant enzyme, 0.5 h; procedure, shortened: as §1
[26] = biological target: T1, Cytochrome P450 3A5; assay: Activity of recombinant CYP3A5 (unknown origin) assessed as N-((5-(4-(3-chloro-4-(3-fluorobenzyloxy)phenylamino)quinazolin-6-yl)furan-2-yl)methylene)-2-(methylsulfonyl)ethanamine oxide formation at 50 uM for 30 mins by LC/MS/MS analysis; type: ADME; conditions: recombinant enzyme, 0.5 h; procedure, shortened: as §1
[27] = biological target: CYP3A5 (Homo sapiens, UniProt P20815); assay: Inhibition of recombinant CYP3A5 (unknown origin)-mediated midazolam 1-hydroxylation at 50 uM; type: ADME; conditions: recombinant CYP3A5, probe midazolam (1-hydroxylation)
Procedure, shortened: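 Recombinant CYP3A5+b5 (100 pmol/mL) preincubated 30 min at 37°C, pH 7.4, with lapatinib 50 μM and 1 mM NADPH. Solvent controls run alongside. Residual activity measured as midazolam (30 μM, 5 min, 37°C) 1'-hydroxylation by LC/MS/MS at 0.05 mg/mL. Measured directly and after ultracentrifugation (100,000 x g, 60 min) with or without 2 mM ferricyanide (10 min). Normalized to solvent control.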

[28] = system: Liver microsome; assay: Drug metabolism in human liver microsomes assessed as 6-(5-(aminomethyl)furan-2-yl)-N-(3-chloro-4-(3-fluorobenzyloxy)phenyl)quinazolin-4-amine formation at 50 uM for 30 mins by LC/MS/MS analysis; type: ADME; conditions: 0.5 h; procedure, shortened: as §1
[29] = biological target: T1, Cytochrome P450 3A5; assay: Activity of recombinant CYP3A5 (unknown origin) assessed as N-(3-chloro-4-(3-fluorobenzyloxy)phenyl)-6-(5-((hydroxy(2 (methylsulfonyl)ethyl)amino)methyl)furan-2-yl)quinazolin-4-amine formation at 50 uM for 30 mins by LC/MS/MS analysis; type: ADME; conditions: recombinant enzyme, 0.5 h; procedure, shortened: as §1
[30] = biological target: T1, Cytochrome P450 3A5; assay: Activity of recombinant CYP3A5 (unknown origin) assessed as 2-chloro-4-(6-(5-(hydroxy(2-(methylsulfonyl)ethylamino)methyl)furan-2-yl)quinazolin-4-ylamino)phenol formation at 50 uM for 30 mins by LC/MS/MS analysis; type: ADME; conditions: recombinant enzyme, 0.5 h; procedure, shortened: as §1
[31] = biological target: T2, Cytochrome P450 3A4; assay: Activity of recombinant CYP3A4 (unknown origin) assessed as 5-(4-(3-chloro-4-(3-fluorobenzyloxy)phenylamino)quinazolin-6-yl)furan-2-carbaldehyde formation at 50 uM for 30 mins by LC/MS/MS analysis; type: ADME; conditions: recombinant enzyme, 0.5 h; procedure, shortened: as §1
[32] = biological target: T2, Cytochrome P450 3A4; assay: Activity of recombinant CYP3A4 (unknown origin) assessed as N-(3-chloro-4-(3-fluorobenzyloxy)phenyl)-6-(5-((hydroxy(2 (methylsulfonyl)ethyl)amino)methyl)furan-2-yl)quinazolin-4-amine formation at 50 uM for 30 mins by LC/MS/MS analysis; type: ADME; conditions: recombinant enzyme, 0.5 h; procedure, shortened: as §1

T1 sequence (P20815 whole entry): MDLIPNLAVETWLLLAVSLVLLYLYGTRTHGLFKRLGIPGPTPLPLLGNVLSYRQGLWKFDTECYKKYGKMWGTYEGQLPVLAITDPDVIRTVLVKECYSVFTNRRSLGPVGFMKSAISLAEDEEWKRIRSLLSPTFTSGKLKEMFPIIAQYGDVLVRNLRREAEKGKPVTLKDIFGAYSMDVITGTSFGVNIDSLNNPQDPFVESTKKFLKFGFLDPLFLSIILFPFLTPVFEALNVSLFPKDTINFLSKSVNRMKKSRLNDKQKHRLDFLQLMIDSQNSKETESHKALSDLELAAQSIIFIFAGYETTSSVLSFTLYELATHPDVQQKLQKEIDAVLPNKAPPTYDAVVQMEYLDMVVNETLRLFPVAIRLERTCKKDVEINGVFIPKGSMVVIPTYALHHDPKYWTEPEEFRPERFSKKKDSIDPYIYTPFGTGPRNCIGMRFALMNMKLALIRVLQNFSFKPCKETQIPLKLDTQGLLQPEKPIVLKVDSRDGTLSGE
T2 sequence (P08684 whole entry): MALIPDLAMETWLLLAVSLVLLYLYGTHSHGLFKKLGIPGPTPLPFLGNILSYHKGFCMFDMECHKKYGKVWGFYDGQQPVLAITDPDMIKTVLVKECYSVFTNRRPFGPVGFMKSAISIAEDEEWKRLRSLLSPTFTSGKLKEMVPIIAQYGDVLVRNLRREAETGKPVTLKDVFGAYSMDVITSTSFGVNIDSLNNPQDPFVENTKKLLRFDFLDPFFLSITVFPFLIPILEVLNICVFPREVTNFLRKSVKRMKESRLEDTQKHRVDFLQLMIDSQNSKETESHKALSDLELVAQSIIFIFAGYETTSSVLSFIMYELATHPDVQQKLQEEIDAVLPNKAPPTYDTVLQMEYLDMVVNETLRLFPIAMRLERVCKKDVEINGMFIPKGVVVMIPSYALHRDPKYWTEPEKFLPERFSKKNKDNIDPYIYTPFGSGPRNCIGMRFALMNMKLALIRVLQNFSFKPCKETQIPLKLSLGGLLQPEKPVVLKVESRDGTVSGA
T3 sequence (P08684 whole entry): as above
Chain of CYP3A5 (P20815 whole entry): as the sequence (P20815 whole entry) above

Drug metabolism [1]: metabolite_detected
Drug metabolism [2]: metabolite_detected
Ratio [3]: 1.11
Drug metabolism [4]: metabolite_detected
Structure (SMILES): CS(=O)(=O)CC/[N+]([O-])=C/c1ccc(-c2ccc3ncnc(Nc4ccc(OCc5cccc(F)c5)c(Cl)c4)c3c2)o1

Drug metabolism [1]: metabolite_detected
Drug metabolism [2]: metabolite_detected
Ratio [3]: 1.21
Drug metabolism [4]: metabolite_detected
Structure (SMILES): O=Cc1ccc(-c2ccc3ncnc(Nc4ccc(OCc5cccc(F)c5)c(Cl)c4)c3c2)o1

Drug metabolism [1]: metabolite_detected
Drug metabolism [2]: metabolite_detected
Ratio [3]: 0.78
Drug metabolism [4]: metabolite_detected
Structure (SMILES): CS(=O)(=O)CCNC(O)c1ccc(-c2ccc3ncnc(Nc4ccc(O)c(Cl)c4)c3c2)o1 (centres undefined)

Drug metabolism [1]: metabolite_detected
Drug metabolism [2]: metabolite_detected
Ratio [3]: 1.13
Drug metabolism [4]: metabolite_detected
Structure (SMILES): OCc1ccc(-c2ccc3ncnc(Nc4ccc(OCc5cccc(F)c5)c(Cl)c4)c3c2)o1

Structure (SMILES): CS(=O)(=O)CCNCc1ccc(-c2ccc3ncnc(Nc4ccc(OCc5cccc(F)c5)c(Cl)c4)c3c2)o1 [LAPATINIB]
Drug metabolism [5]: metabolite_detected
Drug metabolism [6]: metabolite_detected
Drug metabolism [7]: metabolite_detected
Drug metabolism [8]: metabolite_detected
Drug metabolism [9]: metabolite_detected
Drug metabolism [10]: metabolite_detected
Drug metabolism [11]: metabolite_detected
Drug metabolism [12]: metabolite_detected
Drug metabolism [13]: metabolite_detected
Drug metabolism [14]: metabolite_detected
inhibition at 50 µM [15]: 45%
Drug metabolism [16]: metabolite_detected
Drug metabolism [17]: metabolite_detected
Drug metabolism [18]: metabolite_detected
inhibition at 50 µM [19]: 45%
inhibition (INH) [20]: Active
Drug metabolism [21]: metabolite_detected
Drug metabolism [22]: metabolite_detected
Drug metabolism [23]: metabolite_detected
Drug metabolism [24]: metabolite_detected
Drug metabolism [25]: metabolite_detected
Drug metabolism [26]: metabolite_detected
inhibition at 50 µM [27]: < 15%
Drug metabolism [28]: metabolite_detected
Drug metabolism [29]: metabolite_detected
Drug metabolism [30]: metabolite_detected
Drug metabolism [31]: metabolite_detected
Drug metabolism [32]: metabolite_detected
